Assay type in all cases: nucleic-acid assay
The test system of test [1] is Nucleic Acid. In words: Binding affinity to 5'-GCTAAAAAGAGAGAGAGATCG-3'/5'- CGATCTCTCTCTCTTTTTAGC-3' double stranded DNA assessed as melting temperature at 1.5 uM in sodium phosphate buffer at pH 7 by UV spectrophotometric analysis. In outline: (§1)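 UV melting of triplexes between each modified TFO and the 21-bp duplex target, in 7 mM sodium phosphate buffer (pH 7.0), 140 mM KCl and 10 mM MgCl₂. Each oligonucleotide at 1.5 µM final. Absorbance followed at 260 nm from 5 °C to 85 °C, scanned at 0.5 °C/min, to give Tm.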

In test [2] the test system is Nucleic Acid. In words: Binding affinity to 5'-GCTAAAAAGAAAGAGAGATCG-3'/5'- CGATCTCTCTTTCTTTTTAGC-3' double stranded DNA assessed as melting temperature at 1.5 uM in sodium phosphate buffer at pH 7 by UV spectrophotometric analysis. In outline: as §1
The subject of test [3] is Nucleic Acid. Kind of test: Binding affinity to5'-GCTAAAAAGACAGAGAGATCG-3'/5'- CGATCTCTCTGTCTTTTTAGC-3' double stranded DNA assessed as melting temperature at 1.5 uM in sodium phosphate buffer at pH 7 by UV spectrophotometric analysis. In outline:
as §1

Test [4] deals with Nucleic Acid. In words: Binding affinity to 5'-GCTAAAAAGATAGAGAGATCG-3'/5'- CGATCTCTCTATCTTTTTAGC-3' double stranded DNA assessed as melting temperature at 1.5 uM in sodium phosphate buffer at pH 7 by UV spectrophotometric analysis. In outline: as §1

In the case of `Cc1cn([C@H]2C[C@H](OP(=O)(O)OC[C@H]3O[C@@H](n4cc(C)c(=O)[nH]c4=O)C[C@@H]3OP(=O)(O)OC[C@H]3O[C@@H](n4cc(C)c(N)nc4=O)C[C@@H]3OP(=O)(O)OC[C@H]3O[C@@H](n4cc(C)c(=O)[nH]c4=O)C[C@@H]3OP(=O)(O)OC[C@H]3O[C@@H](n4cc(C)c(N)nc4=O)C[C@@H]3OP(=O)(O)OC[C@H]3O[C@@H](n4cc(C)c(=O)[nH]c4=O)C[C@@H]3OP(=O)(O)OC[C@H]3O[C@@H](c4cn(-c5cccc(NC(N)=O)c5)nn4)C[C@@H]3OP(=O)(O)OC[C@H]3O[C@@H](n4cc(C)c(=O)[nH]c4=O)C[C@@H]3OP(=O)(O)OC[C@H]3O[C@@H](n4cc(C)c(N)nc4=O)C[C@@H]3OP(=O)(O)OC[C@H]3O[C@@H](n4cc(C)c(=O)[nH]c4=O)C[C@@H]3OP(=O)(O)OC[C@H]3O[C@@H](n4cc(C)c(=O)[nH]c4=O)C[C@@H]3OP(=O)(O)OC[C@H]3O[C@@H](n4cc(C)c(=O)[nH]c4=O)C[C@@H]3OP(=O)(O)OC[C@H]3O[C@@H](n4cc(C)c(=O)[nH]c4=O)C[C@@H]3OP(=O)(O)OC[C@H]3O[C@@H](n4cc(C)c(=O)[nH]c4=O)C[C@@H]3O)[C@@H](COP(=O)(O)O[C@H]3C[C@H](n4cc(C)c(=O)[nH]c4=O)O[C@@H]3CO)O2)c(=O)nc1N`, the Tm in the test on Nucleic Acid [1] is under 10 °C; in the test with Nucleic Acid [2], 13 °C; in the test on Nucleic Acid [3], 22 °C; with Nucleic Acid [4], 17 °C.

`Cc1cn([C@H]2C[C@H](OP(=O)(O)OC[C@H]3O[C@@H](n4cc(C)c(=O)[nH]c4=O)C[C@@H]3OP(=O)(O)OC[C@H]3O[C@@H](n4cc(C)c(N)nc4=O)C[C@@H]3OP(=O)(O)OC[C@H]3O[C@@H](n4cc(C)c(=O)[nH]c4=O)C[C@@H]3OP(=O)(O)OC[C@H]3O[C@@H](n4cc(C)c(N)nc4=O)C[C@@H]3OP(=O)(O)OC[C@H]3O[C@@H](n4cc(C)c(=O)[nH]c4=O)C[C@@H]3OP(=O)(O)OC[C@H]3O[C@@H](c4cn(-c5ccccc5O)nn4)C[C@@H]3OP(=O)(O)OC[C@H]3O[C@@H](n4cc(C)c(=O)[nH]c4=O)C[C@@H]3OP(=O)(O)OC[C@H]3O[C@@H](n4cc(C)c(N)nc4=O)C[C@@H]3OP(=O)(O)OC[C@H]3O[C@@H](n4cc(C)c(=O)[nH]c4=O)C[C@@H]3OP(=O)(O)OC[C@H]3O[C@@H](n4cc(C)c(=O)[nH]c4=O)C[C@@H]3OP(=O)(O)OC[C@H]3O[C@@H](n4cc(C)c(=O)[nH]c4=O)C[C@@H]3OP(=O)(O)OC[C@H]3O[C@@H](n4cc(C)c(=O)[nH]c4=O)C[C@@H]3OP(=O)(O)OC[C@H]3O[C@@H](n4cc(C)c(=O)[nH]c4=O)C[C@@H]3O)[C@@H](COP(=O)(O)O[C@H]3C[C@H](n4cc(C)c(=O)[nH]c4=O)O[C@@H]3CO)O2)c(=O)nc1N`: the Tm in the test on Nucleic Acid [1] is under 10 °C; in the test with Nucleic Acid [2], 17 °C; with Nucleic Acid [3], 25 °C; in the test on Nucleic Acid [4] it was 15 °C.

In the case of `Cc1cn([C@H]2C[C@H](OP(=O)(O)OC[C@H]3O[C@@H](n4cc(C)c(=O)[nH]c4=O)C[C@@H]3OP(=O)(O)OC[C@H]3O[C@@H](n4cc(C)c(N)nc4=O)C[C@@H]3OP(=O)(O)OC[C@H]3O[C@@H](n4cc(C)c(=O)[nH]c4=O)C[C@@H]3OP(=O)(O)OC[C@H]3O[C@@H](n4cc(C)c(N)nc4=O)C[C@@H]3OP(=O)(O)OC[C@H]3O[C@@H](n4cc(C)c(=O)[nH]c4=O)C[C@@H]3OP(=O)(O)OC[C@H]3O[C@@H](c4cn(-c5ccccc5C(=O)O)nn4)C[C@@H]3OP(=O)(O)OC[C@H]3O[C@@H](n4cc(C)c(=O)[nH]c4=O)C[C@@H]3OP(=O)(O)OC[C@H]3O[C@@H](n4cc(C)c(N)nc4=O)C[C@@H]3OP(=O)(O)OC[C@H]3O[C@@H](n4cc(C)c(=O)[nH]c4=O)C[C@@H]3OP(=O)(O)OC[C@H]3O[C@@H](n4cc(C)c(=O)[nH]c4=O)C[C@@H]3OP(=O)(O)OC[C@H]3O[C@@H](n4cc(C)c(=O)[nH]c4=O)C[C@@H]3OP(=O)(O)OC[C@H]3O[C@@H](n4cc(C)c(=O)[nH]c4=O)C[C@@H]3OP(=O)(O)OC[C@H]3O[C@@H](n4cc(C)c(=O)[nH]c4=O)C[C@@H]3O)[C@@H](COP(=O)(O)O[C@H]3C[C@H](n4cc(C)c(=O)[nH]c4=O)O[C@@H]3CO)O2)c(=O)nc1N`, the Tm was 12 °C with Nucleic Acid [1], under 10 °C in the test on Nucleic Acid [2], 17 °C in the test on Nucleic Acid [3] and 15 °C with Nucleic Acid [4].

With `Cc1cn([C@H]2C[C@H](OP(=O)(O)OC[C@H]3O[C@@H](n4cc(C)c(=O)[nH]c4=O)C[C@@H]3OP(=O)(O)OC[C@H]3O[C@@H](n4cc(C)c(N)nc4=O)C[C@@H]3OP(=O)(O)OC[C@H]3O[C@@H](n4cc(C)c(=O)[nH]c4=O)C[C@@H]3OP(=O)(O)OC[C@H]3O[C@@H](n4cc(C)c(N)nc4=O)C[C@@H]3OP(=O)(O)OC[C@H]3O[C@@H](n4cc(C)c(=O)[nH]c4=O)C[C@@H]3OP(=O)(O)OC[C@H]3O[C@@H](c4cn(-c5ccc(CO)cc5)nn4)C[C@@H]3OP(=O)(O)OC[C@H]3O[C@@H](n4cc(C)c(=O)[nH]c4=O)C[C@@H]3OP(=O)(O)OC[C@H]3O[C@@H](n4cc(C)c(N)nc4=O)C[C@@H]3OP(=O)(O)OC[C@H]3O[C@@H](n4cc(C)c(=O)[nH]c4=O)C[C@@H]3OP(=O)(O)OC[C@H]3O[C@@H](n4cc(C)c(=O)[nH]c4=O)C[C@@H]3OP(=O)(O)OC[C@H]3O[C@@H](n4cc(C)c(=O)[nH]c4=O)C[C@@H]3OP(=O)(O)OC[C@H]3O[C@@H](n4cc(C)c(=O)[nH]c4=O)C[C@@H]3OP(=O)(O)OC[C@H]3O[C@@H](n4cc(C)c(=O)[nH]c4=O)C[C@@H]3O)[C@@H](COP(=O)(O)O[C@H]3C[C@H](n4cc(C)c(=O)[nH]c4=O)O[C@@H]3CO)O2)c(=O)nc1N`, the Tm is under 10 °C in the test on Nucleic Acid [1], under 10 °C in the test with Nucleic Acid [2], 24 °C in the test on Nucleic Acid [3] and 16 °C with Nucleic Acid [4].

Regarding `Cc1cn([C@H]2C[C@H](OP(=O)(O)OC[C@H]3O[C@@H](n4cc(C)c(=O)[nH]c4=O)C[C@@H]3OP(=O)(O)OC[C@H]3O[C@@H](n4cc(C)c(N)nc4=O)C[C@@H]3OP(=O)(O)OC[C@H]3O[C@@H](n4cc(C)c(=O)[nH]c4=O)C[C@@H]3OP(=O)(O)OC[C@H]3O[C@@H](n4cc(C)c(N)nc4=O)C[C@@H]3OP(=O)(O)OC[C@H]3O[C@@H](n4cc(C)c(=O)[nH]c4=O)C[C@@H]3OP(=O)(O)OC[C@H]3O[C@@H](c4cn(-c5ccc(N)cc5)nn4)C[C@@H]3OP(=O)(O)OC[C@H]3O[C@@H](n4cc(C)c(=O)[nH]c4=O)C[C@@H]3OP(=O)(O)OC[C@H]3O[C@@H](n4cc(C)c(N)nc4=O)C[C@@H]3OP(=O)(O)OC[C@H]3O[C@@H](n4cc(C)c(=O)[nH]c4=O)C[C@@H]3OP(=O)(O)OC[C@H]3O[C@@H](n4cc(C)c(=O)[nH]c4=O)C[C@@H]3OP(=O)(O)OC[C@H]3O[C@@H](n4cc(C)c(=O)[nH]c4=O)C[C@@H]3OP(=O)(O)OC[C@H]3O[C@@H](n4cc(C)c(=O)[nH]c4=O)C[C@@H]3OP(=O)(O)OC[C@H]3O[C@@H](n4cc(C)c(=O)[nH]c4=O)C[C@@H]3O)[C@@H](COP(=O)(O)O[C@H]3C[C@H](n4cc(C)c(=O)[nH]c4=O)O[C@@H]3CO)O2)c(=O)nc1N`, the Tm in the test on Nucleic Acid [1] is under 10 °C; in the test on Nucleic Acid [2] it was 12 °C; in the test with Nucleic Acid [3] it was 23 °C; in the test on Nucleic Acid [4] it was 18 °C.

Regarding `Cc1cn([C@H]2C[C@H](OP(=O)(O)OC[C@H]3O[C@@H](n4cc(C)c(=O)[nH]c4=O)C[C@@H]3OP(=O)(O)OC[C@H]3O[C@@H](n4cc(C)c(N)nc4=O)C[C@@H]3OP(=O)(O)OC[C@H]3O[C@@H](n4cc(C)c(=O)[nH]c4=O)C[C@@H]3OP(=O)(O)OC[C@H]3O[C@@H](n4cc(C)c(N)nc4=O)C[C@@H]3OP(=O)(O)OC[C@H]3O[C@@H](n4cc(C)c(=O)[nH]c4=O)C[C@@H]3OP(=O)(O)OC[C@H]3O[C@@H](c4cn(C5CCCCC5)nn4)C[C@@H]3OP(=O)(O)OC[C@H]3O[C@@H](n4cc(C)c(=O)[nH]c4=O)C[C@@H]3OP(=O)(O)OC[C@H]3O[C@@H](n4cc(C)c(N)nc4=O)C[C@@H]3OP(=O)(O)OC[C@H]3O[C@@H](n4cc(C)c(=O)[nH]c4=O)C[C@@H]3OP(=O)(O)OC[C@H]3O[C@@H](n4cc(C)c(=O)[nH]c4=O)C[C@@H]3OP(=O)(O)OC[C@H]3O[C@@H](n4cc(C)c(=O)[nH]c4=O)C[C@@H]3OP(=O)(O)OC[C@H]3O[C@@H](n4cc(C)c(=O)[nH]c4=O)C[C@@H]3OP(=O)(O)OC[C@H]3O[C@@H](n4cc(C)c(=O)[nH]c4=O)C[C@@H]3O)[C@@H](COP(=O)(O)O[C@H]3C[C@H](n4cc(C)c(=O)[nH]c4=O)O[C@@H]3CO)O2)c(=O)nc1N`, the Tm in the test on Nucleic Acid [1] is under 10 °C; with Nucleic Acid [2], under 10 °C; with Nucleic Acid [3], 20 °C; in the test with Nucleic Acid [4], 12 °C.

As to `CCOC(=O)Cn1cc([C@H]2C[C@H](OP(=O)(O)OC[C@H]3O[C@@H](n4cc(C)c(=O)[nH]c4=O)C[C@@H]3OP(=O)(O)OC[C@H]3O[C@@H](n4cc(C)c(N)nc4=O)C[C@@H]3OP(=O)(O)OC[C@H]3O[C@@H](n4cc(C)c(=O)[nH]c4=O)C[C@@H]3OP(=O)(O)OC[C@H]3O[C@@H](n4cc(C)c(=O)[nH]c4=O)C[C@@H]3OP(=O)(O)OC[C@H]3O[C@@H](n4cc(C)c(=O)[nH]c4=O)C[C@@H]3OP(=O)(O)OC[C@H]3O[C@@H](n4cc(C)c(=O)[nH]c4=O)C[C@@H]3OP(=O)(O)OC[C@H]3O[C@@H](n4cc(C)c(=O)[nH]c4=O)C[C@@H]3O)[C@@H](COP(=O)(O)O[C@H]3C[C@H](n4cc(C)c(=O)[nH]c4=O)O[C@@H]3COP(=O)(O)O[C@H]3C[C@H](n4cc(C)c(N)nc4=O)O[C@@H]3COP(=O)(O)O[C@H]3C[C@H](n4cc(C)c(=O)[nH]c4=O)O[C@@H]3COP(=O)(O)O[C@H]3C[C@H](n4cc(C)c(N)nc4=O)O[C@@H]3COP(=O)(O)O[C@H]3C[C@H](n4cc(C)c(=O)[nH]c4=O)O[C@@H]3COP(=O)(O)O[C@H]3C[C@H](n4cc(C)c(N)nc4=O)O[C@@H]3COP(=O)(O)O[C@H]3C[C@H](n4cc(C)c(=O)[nH]c4=O)O[C@@H]3CO)O2)nn1`, the Tm is 12 °C with Nucleic Acid [1], under 10 °C in the test with Nucleic Acid [2], 20 °C in the test with Nucleic Acid [3] and 14 °C in the test on Nucleic Acid [4].

These data come from ChEMBL document CHEMBL1949561, “Synthesis and triplex-forming ability of oligonucleotides bearing 1-substituted 1H-1,2,3-triazole nucleobases” (Bioorg Med Chem, 2011).
